The source made the active and inactive calls. No cut-off for these calls is given here.
Tests used:
Assay type in all cases: cell-based
Toll-like receptor 7 = target: T1, Toll-like receptor 7 (Homo sapiens, UniProt Q9NYK1); test: Inhibition of human TLR7 expressed in HEK293 cells assessed as reduction in R848-induced NFkappaB production incubated for 16 hrs by quanti-blue SEAP assay
T1 sequence (Q9NYK1 whole entry): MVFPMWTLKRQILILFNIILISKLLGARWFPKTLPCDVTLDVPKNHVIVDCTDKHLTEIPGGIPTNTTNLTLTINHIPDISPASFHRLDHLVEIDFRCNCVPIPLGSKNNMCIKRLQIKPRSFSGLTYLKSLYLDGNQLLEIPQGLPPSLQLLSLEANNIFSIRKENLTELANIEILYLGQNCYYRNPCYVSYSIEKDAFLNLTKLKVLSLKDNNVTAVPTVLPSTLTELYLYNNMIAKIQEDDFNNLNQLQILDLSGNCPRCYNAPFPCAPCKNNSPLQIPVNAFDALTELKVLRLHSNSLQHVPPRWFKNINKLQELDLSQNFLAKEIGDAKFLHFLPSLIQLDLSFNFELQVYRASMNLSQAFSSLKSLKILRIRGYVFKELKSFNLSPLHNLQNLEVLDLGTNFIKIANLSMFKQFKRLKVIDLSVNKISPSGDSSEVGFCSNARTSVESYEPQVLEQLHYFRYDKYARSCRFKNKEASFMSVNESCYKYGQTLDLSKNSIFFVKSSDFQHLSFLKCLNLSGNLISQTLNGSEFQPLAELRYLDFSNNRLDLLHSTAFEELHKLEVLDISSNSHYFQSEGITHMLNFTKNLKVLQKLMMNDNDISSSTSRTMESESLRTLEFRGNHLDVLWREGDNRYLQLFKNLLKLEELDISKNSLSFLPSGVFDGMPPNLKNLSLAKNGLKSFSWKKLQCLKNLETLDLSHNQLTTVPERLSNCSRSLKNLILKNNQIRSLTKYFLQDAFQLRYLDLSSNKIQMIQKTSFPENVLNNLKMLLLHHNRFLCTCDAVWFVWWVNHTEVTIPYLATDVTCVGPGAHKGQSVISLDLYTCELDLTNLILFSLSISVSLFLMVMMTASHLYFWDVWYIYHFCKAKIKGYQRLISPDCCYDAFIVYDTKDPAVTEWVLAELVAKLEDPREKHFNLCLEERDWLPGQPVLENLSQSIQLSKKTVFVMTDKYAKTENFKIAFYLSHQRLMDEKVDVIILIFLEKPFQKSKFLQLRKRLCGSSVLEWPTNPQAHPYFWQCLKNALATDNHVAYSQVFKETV
Outline: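 HEK 293-Blue cells stably expressing hTLR7 or hTLR8 with an inducible SEAP reporter were incubated 16 h with compound under 1 µg/mL R848 stimulation. SEAP was read at 620 nm. Data were normalized to the R848 control, and IC50 was taken from concentration-response curves. […] Mean ± s.d., n = 3 independent experiments.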

[1] = target: T2, Toll-like receptor 8 (Homo sapiens) (UniProt Q9NR97); test: Inhibition of human TLR8 expressed in HEK293 cells assessed as reduction in R848-induced NFkappaB production at 0.5 uM incubated for 16 hrs by quanti-blue SEAP assay
T2 sequence (whole entry): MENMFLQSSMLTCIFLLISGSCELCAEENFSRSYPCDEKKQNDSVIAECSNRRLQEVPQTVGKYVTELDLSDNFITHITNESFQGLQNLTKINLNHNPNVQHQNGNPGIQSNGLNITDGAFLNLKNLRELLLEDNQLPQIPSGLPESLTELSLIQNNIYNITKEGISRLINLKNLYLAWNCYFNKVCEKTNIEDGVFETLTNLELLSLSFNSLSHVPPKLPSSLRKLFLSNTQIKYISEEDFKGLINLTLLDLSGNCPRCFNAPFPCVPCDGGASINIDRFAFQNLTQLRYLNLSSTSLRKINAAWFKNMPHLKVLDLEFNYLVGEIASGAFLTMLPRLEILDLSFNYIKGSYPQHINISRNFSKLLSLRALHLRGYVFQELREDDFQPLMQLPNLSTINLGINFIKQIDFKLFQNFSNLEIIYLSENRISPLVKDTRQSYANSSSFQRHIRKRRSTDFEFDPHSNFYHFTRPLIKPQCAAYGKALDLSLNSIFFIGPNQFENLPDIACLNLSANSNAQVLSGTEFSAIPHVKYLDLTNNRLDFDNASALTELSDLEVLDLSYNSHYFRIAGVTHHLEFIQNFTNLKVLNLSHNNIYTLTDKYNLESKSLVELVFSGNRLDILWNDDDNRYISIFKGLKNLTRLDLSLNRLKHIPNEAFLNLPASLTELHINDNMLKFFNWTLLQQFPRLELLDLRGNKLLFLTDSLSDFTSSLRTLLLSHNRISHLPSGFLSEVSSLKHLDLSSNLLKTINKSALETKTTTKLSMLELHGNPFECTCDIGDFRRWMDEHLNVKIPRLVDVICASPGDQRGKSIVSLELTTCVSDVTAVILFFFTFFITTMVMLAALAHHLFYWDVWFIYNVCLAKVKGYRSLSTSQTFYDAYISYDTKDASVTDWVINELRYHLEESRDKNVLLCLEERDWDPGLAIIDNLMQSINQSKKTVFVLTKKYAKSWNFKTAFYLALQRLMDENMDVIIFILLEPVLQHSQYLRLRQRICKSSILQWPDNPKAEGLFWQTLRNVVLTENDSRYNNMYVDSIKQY

HEK293 [2] = test: Cytotoxicity against human HEK293 cells transfected with human TLR7 assessed as reduction in cell viability at 100 uM incubated for 16 hrs by WST-1 assay; details: hek293, 16 h
HEK293 [3] = test: Cytotoxicity against human HEK293 cells transfected with human TLR8 assessed as reduction in cell viability at 100 uM incubated for 16 hrs by WST-1 assay; details: hek293, 16 h
THP-1 = test: Cytotoxicity against human THP1 cells transfected with human TLR7/8 assessed as reduction in cell viability at 0.5 to 20 uM incubated for 16 hrs by WST-1 assay; details: thp-1, 16 h
RAW264.7 [4] = test: Cytotoxicity against mouse RAW264.7 cells assessed as reduction in cell viability at 0.5 to 20 uM incubated for 16 hrs by WST-1 assay; details: raw264.7, 16 h
RAW264.7 [5] = test: Cytotoxicity against mouse RAW264.7 cells transfected with human TLR7/8 assessed as reduction in cell viability at 0.5 to 20 uM incubated for 16 hrs by WST-1 assay; details: raw264.7, 16 h
[6] = target: T2, Toll-like receptor 8 (Homo sapiens); test: Inhibition of human TLR8 expressed in HEK293 cells assessed as reduction in IL1beta production incubated for 24 hrs by ELISA
HEK293 [7] = test: Cytotoxicity against human HEK293 cells transfected with human TLR7 assessed as reduction in cell viability at 0.5 to 20 uM incubated for 16 hrs by WST-1 assay; details: hek293, 16 h

IC50 (Toll-like receptor 7) [µM] | inhibition [1] | inhibition [6] | Structure (SMILES) | Activity (HEK293 [2]) | Activity (HEK293 [3]) | Activity (THP-1) | Activity (RAW264.7 [4]) | Activity (RAW264.7 [5]) | Activity (HEK293 [7])
> 50 | inactive | Active | O=C(Nc1ccc(Oc2cc(C(F)(F)F)cc(C(F)(F)F)c2)cc1)c1c(F)cccc1I | Toxic | Toxic | Non-Toxic | Non-Toxic | Non-Toxic | Non-Toxic
2.88 | – | – | O=C(Nc1ccc(Oc2cc(C(F)(F)F)cc(C(F)(F)F)c2)cc1)c1c(F)cccc1Cl | – | – | – | – | – | –
– | inactive | Active | O=C(Nc1ccc(Oc2cncc(C(F)(F)F)c2)cc1)c1c(F)cccc1Cl | Toxic | Toxic | Non-Toxic | Non-Toxic | Non-Toxic | Non-Toxic
> 20 | – | Active | O=[N+]([O-])c1c(I)cccc1Oc1ccc(-c2nnco2)cc1 | Toxic | Toxic | Non-Toxic | Non-Toxic | Non-Toxic | Non-Toxic

— ChEMBL document CHEMBL4354819, “Discovery of Novel Small Molecule Dual Inhibitors Targeting Toll-Like Receptors 7 and 8” (J Med Chem, 2019)
